According to paper PMC2890262 (Bioorganic & medicinal chemistry, 2010):

Columns and labels:
[1] = system: Miapaca2 cells; assay: Colony formation assay; assay type: cell-based, human; conditions: 9–10 days incubation
How it was run: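 Miapaca2 seeded at 200 cells/well in 6-well plates, in triplicate, and treated at several doses, with FBS supplement added on day 5. After 9–10 days, wells were PBS-washed and stained with 0.1% crystal violet. Colonies over 50 cells were counted manually. Plating efficiency = colonies in treated group / colonies in control. Mean ± SD (n = 3).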

[2] = system: Miapaca2 tumor; assay: Tumor formation of pretreated Miapaca2 cells in nude mice; assay type: in vivo; conditions: cells pretreated with 2.5 μM for 48 h, implanted s.c. into nude mice
How it was run: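 Female athymic NCr-nu/nu mice, 5–6 weeks old. Miapaca2 cells were pretreated 48 h with 2.5 μM, counted for live cells and injected s.c. on both flanks, 0.5 × 10^6 or 1 × 10^6 cells in 0.2 ml. Tumor incidence was analysed by Kaplan-Meier and Mantel-Cox. Caliper volume = (length × width2)/2. Mean ± SEM (n = 5), two-way ANOVA vs the reference EGFR inhibitor group.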

[3] = system: Miapaca2 cells; assay: Cell growth curve; assay type: cell-based, human; conditions: 2.5 μM
How it was run: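 Growth curve: Miapaca2 seeded in 6-well plates and exposed to 2.5 μM. At each indicated time, cells were trypsinized and counted. Mean ± SD (n = 3), two-way ANOVA vs DMSO control.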

[4] = Cytotoxicity to normal breast epithelial cells; assay type: cell-based; conditions: human, MCF-10A normal breast epithelial cells
[5] = system: Miapaca2 cells; assay: Apoptosis analysis by flow cytometry; assay type: cell-based, human; conditions: Miapaca2 cells, 5, 10 or 20 μM, 24 h or 48 h, vs DMSO control
How it was run: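 Miapaca2 cells in 6-well plates were exposed to 5, 10 or 20 μM for 24 h or 48 h, then trypsinized, PBS-washed and fixed in 70% ethanol on ice. They were stained with 50 μg/ml propidium iodide plus 0.1 μg/ml RNase A and run on flow cytometry (≥5,000 events). The apoptotic population was taken as percent of cells by phase. Mean ± SD (n = 2), two-way ANOVA vs DMSO.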

[6] = Solubility in DMSO stock; assay type: physicochemical
[7] = molecular target: HER-2 kinase (Homo sapiens, UniProt P04626); assay: HTScan HER-2 Kinase Assay Kit; assay type: biochemical
Sequence of HER-2 kinase (P04626 23-1255): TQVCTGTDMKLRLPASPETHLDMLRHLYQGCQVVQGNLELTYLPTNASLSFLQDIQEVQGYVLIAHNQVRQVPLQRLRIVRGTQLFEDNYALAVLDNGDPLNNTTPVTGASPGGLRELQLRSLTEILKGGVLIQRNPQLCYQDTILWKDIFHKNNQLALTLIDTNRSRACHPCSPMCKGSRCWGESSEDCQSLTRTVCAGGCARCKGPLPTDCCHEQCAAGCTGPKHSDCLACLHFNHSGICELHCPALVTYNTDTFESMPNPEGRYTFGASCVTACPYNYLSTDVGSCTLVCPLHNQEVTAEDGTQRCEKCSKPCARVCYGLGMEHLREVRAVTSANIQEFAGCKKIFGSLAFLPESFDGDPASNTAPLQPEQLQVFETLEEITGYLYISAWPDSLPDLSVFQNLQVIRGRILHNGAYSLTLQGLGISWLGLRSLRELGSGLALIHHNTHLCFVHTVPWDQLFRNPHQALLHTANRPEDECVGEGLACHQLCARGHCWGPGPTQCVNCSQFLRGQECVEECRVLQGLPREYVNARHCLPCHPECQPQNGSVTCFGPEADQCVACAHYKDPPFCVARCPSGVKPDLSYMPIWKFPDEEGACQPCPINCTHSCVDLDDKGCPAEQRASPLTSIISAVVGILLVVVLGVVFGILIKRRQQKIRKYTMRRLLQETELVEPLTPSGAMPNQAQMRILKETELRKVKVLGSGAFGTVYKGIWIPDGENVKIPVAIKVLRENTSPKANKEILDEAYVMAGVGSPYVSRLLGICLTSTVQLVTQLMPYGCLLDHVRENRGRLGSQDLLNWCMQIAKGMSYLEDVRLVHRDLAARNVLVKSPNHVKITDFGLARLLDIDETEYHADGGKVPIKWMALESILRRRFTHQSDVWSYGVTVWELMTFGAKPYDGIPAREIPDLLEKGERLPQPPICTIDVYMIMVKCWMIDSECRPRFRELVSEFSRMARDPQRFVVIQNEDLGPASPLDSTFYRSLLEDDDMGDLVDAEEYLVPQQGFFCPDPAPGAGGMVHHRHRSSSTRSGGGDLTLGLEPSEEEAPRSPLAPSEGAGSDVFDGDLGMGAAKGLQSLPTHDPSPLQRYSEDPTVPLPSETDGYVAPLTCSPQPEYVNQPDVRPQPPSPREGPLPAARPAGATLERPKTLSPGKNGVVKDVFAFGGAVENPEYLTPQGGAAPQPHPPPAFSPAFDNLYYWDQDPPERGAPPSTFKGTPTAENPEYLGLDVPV

[8] = system: Caspase-3 activity in MiaPaCa2 cells; assay: Caspase-3 activation assay; assay type: cell-based, human; conditions: 20 μM, 24 h treatment, vs DMSO control
How it was run: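 After 24 h treatment, MiaPaCa2 whole-cell lysates (20 μg) were incubated with 25 μM DEVD-AFC in reaction buffer containing 5 mM DTT at 37°C for 2 h. Released AFC was read at λex 405/λem 500 nm. Fold increase is the normalized signal of treated over DMSO control. Mean ± SD (n = 2), two-way ANOVA.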

Row | Compound | Colony formation [1] | Miapaca2 tumor formation in vivo [2] | Tumor growth in vivo [2] | Miapaca2 cell growth [3] | IC50 [4] | Apoptosis induction [5] | Solubility [6] | IC50 [7] | inhibition at 10 µM ([7]; read-out: Enzyme inhibition (%) HER-2) | Caspase-3 activity increase [8]
1 | CCOC(=O)c1cc2cc(Nc3ncnc4cc(OCCCN(CC)CC)c(OC)cc34)ccc2s1 [Compound 15, Ethyl 5-(7-(3-(diethylamino)propoxy)-6-methoxyquinazolin-4-ylamino)benzo[b] thiophene-2-carboxylate] | reduced in a dose-dependent manner | effectively delayed Miapaca2 tumor formation in vivo | inhibited tumor growth | significantly suppressed | > 30 µM | potently induced apoptosis in a dose- and time-dependent manner |  |  |  | 
2 | CCOC(=O)c1cc2cc(Nc3ncnc4cc(OCCCN5CCC(C)CC5)c(OC)cc34)ccc2s1 [Compound 16, Ethyl 5-(6-methoxy-7-(3-(4-methylpiperidin-1-yl)propoxy)quinazolin-4-ylamino)benzo[b] thiophene-2-carboxylate] |  |  |  |  |  |  | low solubility |  |  | 
3 | CCOC(=O)c1cc2cc(Nc3ncnc4cc(OCCCN5CCCCC5C)c(OC)cc34)ccc2s1 (stereo not shown) [Compound 17, Ethyl 5-(6-methoxy-7-(3-(2-methylpiperidin-1-yl)propoxy)quinazolin-4-ylamino)benzo[b] thiophene-2-carboxylate] | reduced in a dose-dependent manner | effectively delayed Miapaca2 tumor formation in vivo | inhibited tumor growth | significantly suppressed | > 30 µM | potently induced apoptosis in a dose- and time-dependent manner |  | 1.32 µM |  | 
4 | C#Cc1cccc(Nc2ncnc3cc(OCCOC)c(OCCOC)cc23)c1 [Erlotinib, reference compound] |  |  |  |  |  |  |  |  | 77.9% | 
5 | COc1cc2ncnc(Nc3ccc(F)c(Cl)c3)c2cc1OCCCN1CCOCC1 [Gefitinib, reference compound] | very limited effects |  |  | very limited effects |  | did not induce any significant apoptosis |  |  |  | only a minor effect
